Test results as given in paper PMC4609290 (Molecular cell, 2015).

Columns and labels:
[1] = tested on: ML2 leukemia cells; experiment: Proliferation of ML2 cells; assay type: cell-based; conditions: AF10-depleted ML2 cells; three independent experiments
Method in brief: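 Growth curves were run on ML2 leukemia cells (MLL-AF6 fusion) carrying control or AF10-targeting sgRNA, either without reconstitution or reconstituted with wild-type AF10 or AF10L107A. SEM came from three independent experiments.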

[2] = tested on: H3K79me2 at the PABPC1 gene, U2OS cells; experiment: ChIP of H3K79me2 at PABPC1; assay type: cell-based; conditions: AF10 deleted, normalized to total H3, three experiments
Method in brief: (§1)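 Direct ChIP at the PABPC1 gene used two primer positions along the gene in the U2OS AF10 complementation lines. GFP enrichment was expressed as % GFP signal/input. H3K79me2 signal was normalized to total H3 signal. SEM came from three experiments.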

[3] = tested on: PABPC1 gene, U2OS cells; experiment: ChIP of GFP at PABPC1; assay type: cell-based; conditions: % GFP signal/input, three experiments
Method in brief: as §1

[4] = tested on: chromatin (U2OS cells); assay type: cell-based
Method in brief: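 Lysates from U2OS cells expressing wild-type or mutant GFP-AF10 were biochemically separated into soluble and chromatin-enriched fractions, then Western blotted with the indicated antibodies. Whole cell extract controlled for total AF10 expression, and tubulin and H3 levels controlled for integrity of fractionation.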

[5] = tested on: H3(15-34) peptides; experiment: Peptide pull-down and ITC of AF10PZP mutants; assay type: binding; conditions: pull-down and ITC assays
Method in brief: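 Alanine substitutions were made at AF10PZP residues that contact H3T22, H3K23, H3A24, H3R26 and H3K27. GST-AF10PZP (pGEX-6P-1 construct) was used in pull-downs with biotinylated H3(15-34) peptides, and binding was also assessed by ITC.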

[6] = tested on: chromatin (HeLa cells); experiment: In situ fractionation, fluorescence microscopy; assay type: cell-based; conditions: detergent treatment prior to fixation, 30–60 cells, three independent fields, two biological replica

- effect of AF10PZP mutation on binding to H3 peptides [5]: abolishes H3 binding
B1: GFP-AF10L107A: AF10 mutant that abolishes H3 binding, involved in both K23 and K27 side-chain recognition (protein)
chain: MVSSDRPVSLEDEVSHSMKEMIGGCCVCSDERGWAENPLVYCDGHGCSVAVHQACYGIVQVPTGPWFCRKCESQERAARVRCELCPHKDGALKRTDNGGWAHVVCAAYIPEVQFANVSTMEPIVLQSVPHDRYNKTCYICDEQGRESKAATGACMTCNKHGCRQAFHVTCAQFAGLLCEEEGNGADNVQYCGYCKYHFSKLKKSKRGS
modifications: left off: GST, end not stated, kept
- reversal of decreased proliferation [1]: but not with mutant AF10L107A
- reconstitution of H3K79me2 signal at PABPC1 [2]: but not upon induction of GFP-AF10L107A
- occupancy at the PABPC1 gene [3]: low relative to wild-type GFP-AF10
- AF10 enrichment at chromatin ([4]; tetracycline-inducible GFP-AF10): reduced in comparison to wild-type AF10
- AF10 detected in the soluble fraction ([4]; versus wild-type AF10): more mutant being detected in the soluble fraction
- chromatin-association by in situ fractionation [6]: Decreased chromatin-association
